According to ChEMBL document CHEMBL4689842, “EUbOPEN Chemogenomics Library wave 1” (2021):

Test system: HEK-293T
Experiment: Multiplex assay against HEK293T;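 on Population Tubulin-Different-Phenotype (%): share of the cells with healthy nuclei that show this phenotype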
Assay type: toxicity, cell-based
Conditions: human
Summary of the method: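 Per cents of healthy-nucleus cells form the tubulin, mitochondrial-mass and membrane-permeability phenotype values. Live cells were stained at seeding with Hoechst33342, BioTracker Green Microtubule Cytoskeleton Dye, MitoTracker Red and Annexin V Alexa Fluor 680. After compound addition they were imaged on a CQ1 microscope at 37°C and 5% CO2, and CellPathfinder machine-learning gating split them into Hoechst high-intensity objects or normal cells, normal cells into healthy, pyknosed or fragmented nuclei, and pyknosed cells into mitotic or apoptotic.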

[1] = 12 h, 1 µM, compound concentration 1 uM, replicate 1
[2] = 12 h, 1 µM, compound concentration 1 uM, replicate 2
[3] = 12 h, 10 µM, compound concentration 10 uM, replicate 1
[4] = 12 h, 10 µM, compound concentration 10 uM, replicate 2
[5] = 24 h, 1 µM, compound concentration 1 uM, replicate 1
[6] = 24 h, 1 µM, compound concentration 1 uM, replicate 2
[7] = 24 h, 10 µM, compound concentration 10 uM, replicate 1
[8] = 24 h, 10 µM, compound concentration 10 uM, replicate 2
[9] = 48 h, 1 µM, compound concentration 1 uM, replicate 1
[10] = 48 h, 1 µM, compound concentration 1 uM, replicate 2
[11] = 48 h, 10 µM, compound concentration 10 uM, replicate 1
[12] = 48 h, 10 µM, compound concentration 10 uM, replicate 2

Which “Population Apoptotic (%)” value [1] does the source give for Cc1ccc(C(=O)Nc2cccc(C(F)(F)F)c2)cc1Nc1nc(-c2cccnc2)nc2c1cnn2C here?
Its value is 63%.

What about the “Population Fragmented Nuclei (%)” value [1] of the same compound?
The value was 15%.

What about the “Population Healthy Nuclei (%)” value [1] of the same compound?
The value was 33%.

What about the “Population Hoechst High Intensity Objects (%)” value [1] of the same compound?
The value was 19%.

What about the “Population Membrane Permeable-Phenotype (%)” value [1] of the same compound?
Its value is 1%.

What about the “Population Mitochondria Different-Phenotype (%)” value [1] of the same compound?
The value was 94%.

And the “Population Mitotic Cells (%)” value [1]?
Its value is 36%.

What about the “Population Normal (%)” value [1] of the same compound?
Its value is 80%.

And the “Population Pyknosed Nuclei (%)” value [1]?
Its value is 50%.

And the “Population Tubulin-Different-Phenotype (%)” value [1]?
The value was 94%.

And the “Total Cell Count” value [1]?
The value was 318.

And the “Population Apoptotic (%)” value [2]?
Its value is 27%.

And the “Population Fragmented Nuclei (%)” value [2]?
The value was 7%.

And the “Population Healthy Nuclei (%)” value [2]?
Its value is 25%.

What about the “Population Hoechst High Intensity Objects (%)” value [2] of the same compound?
The value was 9%.

And the “Population Membrane Permeable-Phenotype (%)” value [2]?
The value was 7%.

What about the “Population Mitochondria Different-Phenotype (%)” value [2] of the same compound?
The value was 52%.

What about the “Population Mitotic Cells (%)” value [2] of the same compound?
Its value is 72%.

And the “Population Normal (%)” value [2]?
Its value is 90%.

What about the “Population Pyknosed Nuclei (%)” value [2] of the same compound?
Its value is 66%.

What about the “Population Tubulin-Different-Phenotype (%)” value [2] of the same compound?
The value was 89%.

And the “Total Cell Count” value [2]?
The value was 162.

What about the “Population Apoptotic (%)” value [3] of the same compound?
Its value is 86%.

What about the “Population Fragmented Nuclei (%)” value [3] of the same compound?
The value was 16%.

And the “Population Healthy Nuclei (%)” value [3]?
Its value is 7%.

What about the “Population Hoechst High Intensity Objects (%)” value [3] of the same compound?
Its value is 19%.

And the “Population Membrane Permeable-Phenotype (%)” value [3]?
Its value is 8%.

What about the “Population Mitochondria Different-Phenotype (%)” value [3] of the same compound?
The value was 91%.

And the “Population Mitotic Cells (%)” value [3]?
Its value is 13%.

What about the “Population Normal (%)” value [3] of the same compound?
Its value is 80%.

And the “Population Pyknosed Nuclei (%)” value [3]?
Its value is 75%.

And the “Population Tubulin-Different-Phenotype (%)” value [3]?
Its value is 91%.

What about the “Total Cell Count” value [3] of the same compound?
The value was 200.

What about the “Population Apoptotic (%)” value [4] of the same compound?
Its value is 78%.

And the “Population Fragmented Nuclei (%)” value [4]?
The value was 5%.

And the “Population Healthy Nuclei (%)” value [4]?
The value was 13%.

What about the “Population Hoechst High Intensity Objects (%)” value [4] of the same compound?
Its value is 5%.

And the “Population Membrane Permeable-Phenotype (%)” value [4]?
The value was 4%.

What about the “Population Mitochondria Different-Phenotype (%)” value [4] of the same compound?
Its value is 96%.

And the “Population Mitotic Cells (%)” value [4]?
The value was 21%.

What about the “Population Normal (%)” value [4] of the same compound?
The value was 94%.

What about the “Population Pyknosed Nuclei (%)” value [4] of the same compound?
The value was 81%.

What about the “Population Tubulin-Different-Phenotype (%)” value [4] of the same compound?
The value was 92%.

And the “Total Cell Count” value [4]?
Its value is 190.

What about the “Population Apoptotic (%)” value [5] of the same compound?
Its value is 64%.

And the “Population Fragmented Nuclei (%)” value [5]?
The value was 14%.

And the “Population Healthy Nuclei (%)” value [5]?
The value was 38%.

And the “Population Hoechst High Intensity Objects (%)” value [5]?
The value was 16%.

What about the “Population Membrane Permeable-Phenotype (%)” value [5] of the same compound?
The value was 2%.

What about the “Population Mitochondria Different-Phenotype (%)” value [5] of the same compound?
Its value is 92%.

What about the “Population Mitotic Cells (%)” value [5] of the same compound?
Its value is 35%.

And the “Population Normal (%)” value [5]?
Its value is 83%.

What about the “Population Pyknosed Nuclei (%)” value [5] of the same compound?
The value was 46%.

What about the “Population Tubulin-Different-Phenotype (%)” value [5] of the same compound?
The value was 90%.

What about the “Total Cell Count” value [5] of the same compound?
Its value is 330.

What about the “Population Apoptotic (%)” value [6] of the same compound?
The value was 51%.

And the “Population Fragmented Nuclei (%)” value [6]?
The value was 7%.

And the “Population Healthy Nuclei (%)” value [6]?
The value was 43%.

What about the “Population Hoechst High Intensity Objects (%)” value [6] of the same compound?
The value was 6%.

And the “Population Membrane Permeable-Phenotype (%)” value [6]?
Its value is 11%.

What about the “Population Mitochondria Different-Phenotype (%)” value [6] of the same compound?
Its value is 64%.

What about the “Population Mitotic Cells (%)” value [6] of the same compound?
The value was 48%.

And the “Population Normal (%)” value [6]?
Its value is 93%.

What about the “Population Pyknosed Nuclei (%)” value [6] of the same compound?
The value was 48%.

What about the “Population Tubulin-Different-Phenotype (%)” value [6] of the same compound?
Its value is 97%.

And the “Total Cell Count” value [6]?
The value was 172.

What about the “Population Apoptotic (%)” value [7] of the same compound?
Its value is 89%.

And the “Population Fragmented Nuclei (%)” value [7]?
Its value is 16%.

And the “Population Healthy Nuclei (%)” value [7]?
The value was 10%.

And the “Population Hoechst High Intensity Objects (%)” value [7]?
The value was 22%.

And the “Population Membrane Permeable-Phenotype (%)” value [7]?
Its value is 0%.

What about the “Population Mitochondria Different-Phenotype (%)” value [7] of the same compound?
The value was 100%.

And the “Population Mitotic Cells (%)” value [7]?
The value was 10%.

What about the “Population Normal (%)” value [7] of the same compound?
Its value is 77%.

And the “Population Pyknosed Nuclei (%)” value [7]?
Its value is 72%.

And the “Population Tubulin-Different-Phenotype (%)” value [7]?
The value was 100%.

What about the “Total Cell Count” value [7] of the same compound?
The value was 225.

And the “Population Apoptotic (%)” value [8]?
The value was 85%.

And the “Population Fragmented Nuclei (%)” value [8]?
The value was 5%.

And the “Population Healthy Nuclei (%)” value [8]?
Its value is 24%.

And the “Population Hoechst High Intensity Objects (%)” value [8]?
Its value is 4%.

And the “Population Membrane Permeable-Phenotype (%)” value [8]?
The value was 4%.

What about the “Population Mitochondria Different-Phenotype (%)” value [8] of the same compound?
The value was 95%.

What about the “Population Mitotic Cells (%)” value [8] of the same compound?
The value was 14%.

And the “Population Normal (%)” value [8]?
The value was 95%.

And the “Population Pyknosed Nuclei (%)” value [8]?
Its value is 70%.

What about the “Population Tubulin-Different-Phenotype (%)” value [8] of the same compound?
Its value is 95%.

And the “Total Cell Count” value [8]?
Its value is 205.

What about the “Population Apoptotic (%)” value [9] of the same compound?
Its value is 52%.

And the “Population Fragmented Nuclei (%)” value [9]?
The value was 21%.

And the “Population Healthy Nuclei (%)” value [9]?
The value was 45%.

And the “Population Hoechst High Intensity Objects (%)” value [9]?
The value was 15%.

What about the “Population Membrane Permeable-Phenotype (%)” value [9] of the same compound?
The value was 4%.

And the “Population Mitochondria Different-Phenotype (%)” value [9]?
Its value is 74%.

What about the “Population Mitotic Cells (%)” value [9] of the same compound?
Its value is 47%.

And the “Population Normal (%)” value [9]?
Its value is 84%.

And the “Population Pyknosed Nuclei (%)” value [9]?
The value was 33%.

What about the “Population Tubulin-Different-Phenotype (%)” value [9] of the same compound?
Its value is 88%.

What about the “Total Cell Count” value [9] of the same compound?
The value was 371.

What about the “Population Apoptotic (%)” value [10] of the same compound?
Its value is 47%.

And the “Population Fragmented Nuclei (%)” value [10]?
Its value is 6%.

And the “Population Healthy Nuclei (%)” value [10]?
Its value is 63%.

What about the “Population Hoechst High Intensity Objects (%)” value [10] of the same compound?
Its value is 9%.

What about the “Population Membrane Permeable-Phenotype (%)” value [10] of the same compound?
Its value is 8%.

What about the “Population Mitochondria Different-Phenotype (%)” value [10] of the same compound?
The value was 43%.

And the “Population Mitotic Cells (%)” value [10]?
Its value is 52%.

What about the “Population Normal (%)” value [10] of the same compound?
Its value is 90%.

And the “Population Pyknosed Nuclei (%)” value [10]?
The value was 30%.

What about the “Population Tubulin-Different-Phenotype (%)” value [10] of the same compound?
Its value is 96%.

And the “Total Cell Count” value [10]?
The value was 230.

And the “Population Apoptotic (%)” value [11]?
Its value is 86%.

What about the “Population Fragmented Nuclei (%)” value [11] of the same compound?
Its value is 23%.

And the “Population Healthy Nuclei (%)” value [11]?
The value was 15%.

What about the “Population Hoechst High Intensity Objects (%)” value [11] of the same compound?
Its value is 20%.

And the “Population Membrane Permeable-Phenotype (%)” value [11]?
Its value is 6%.

What about the “Population Mitochondria Different-Phenotype (%)” value [11] of the same compound?
The value was 100%.

What about the “Population Mitotic Cells (%)” value [11] of the same compound?
The value was 13%.

What about the “Population Normal (%)” value [11] of the same compound?
The value was 79%.

What about the “Population Pyknosed Nuclei (%)” value [11] of the same compound?
Its value is 60%.

And the “Population Tubulin-Different-Phenotype (%)” value [11]?
Its value is 96%.

What about the “Total Cell Count” value [11] of the same compound?
Its value is 258.

What about the “Population Apoptotic (%)” value [12] of the same compound?
The value was 89%.

And the “Population Fragmented Nuclei (%)” value [12]?
The value was 8%.

What about the “Population Healthy Nuclei (%)” value [12] of the same compound?
The value was 29%.

What about the “Population Hoechst High Intensity Objects (%)” value [12] of the same compound?
The value was 7%.

What about the “Population Membrane Permeable-Phenotype (%)” value [12] of the same compound?
Its value is 1%.

And the “Population Mitochondria Different-Phenotype (%)” value [12]?
The value was 93%.

What about the “Population Mitotic Cells (%)” value [12] of the same compound?
Its value is 10%.

And the “Population Normal (%)” value [12]?
The value was 92%.

What about the “Population Pyknosed Nuclei (%)” value [12] of the same compound?
The value was 61%.

What about the “Population Tubulin-Different-Phenotype (%)” value [12] of the same compound?
Its value is 93%.

And the “Total Cell Count” value [12]?
The value was 209.
